Laboratory results as given in ChEMBL document CHEMBL1144463, “Rapid bactericidal activity of daptomycin against methicillin-resistant and methicillin-susceptible Staphylococcus aureus peritonitis in mice as measured with bioluminescent bacteria” (2007).
In brackets after ≈: the same amount, converted by molar mass.

Experiments:
Type in all cases: functional
[1] = system: Staphylococcus aureus; assay: Reduction in bioluminescent methicillin-resistant Staphylococcus aureus Xen1 in neutropenic CD1 mouse with peritonitis at 50 mg/kg, sc after 5 hrs relative to control; set-up: scale not given: the % may be the effect or the level left; conditions: route subcutaneous
How it was run: (§1)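 Cyclophosphamide-neutropenic female CD-1 mice (150 mg/kg i.p. day −4, 100 mg/kg day −1) were infected i.p. with a lethal inoculum in 6% mucin. A single s.c. or gavage dose was given 1 h later. Mice were anesthetized and imaged hourly to 5 h. Region-of-interest total flux (photons/s/cm2) was averaged over 5 mice. Percent reduction is relative to time-matched saline (10 ml/kg s.c.) controls.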

[2] = system: Staphylococcus aureus; assay: Antibacterial activity against methicillin-susceptible Staphylococcus aureus Xen29 infected nonneutropenic CD1 mouse assessed as mouse survival at 50 mg/kg, sc after 7 days; conditions: 168 h, route subcutaneous
How it was run: (§2)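 Healthy female CD-1 mice (20–25 g) were infected i.p. with a lethal dose of lux strain (2 × 10^7 to 5 × 10^8 CFU/mouse) from an overnight Mueller-Hinton culture suspended in 6% hog gastric mucin. A single s.c. dose was given 1 h post-inoculation. Survival was recorded daily for 7 days, n=5/group.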

[3] = system: Staphylococcus aureus; assay: Antibacterial activity against methicillin-resistant Staphylococcus aureus Xen1 infected nonneutropenic CD1 mouse assessed as mouse survival at 50 mg/kg, sc after 7 days; conditions: 168 h, route subcutaneous; how it was run: as §2
[4] = system: Staphylococcus aureus; assay: Antimicrobial activity against bioluminescent methicillin-resistant Staphylococcus aureus Xen1
How it was run: (§3)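 MIC by broth microdilution following CLSI guidelines against bioluminescent lux-carrying strains (Xen-1 plasmid-borne lux, Xen-29 chromosomal lux), grown overnight in Mueller-Hinton broth at 37°C.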

[5] = system: Staphylococcus aureus; assay: Antibacterial activity against methicillin-susceptible Staphylococcus aureus Xen29 infected neutropenic CD1 mouse assessed as mouse survival at 50 mg/kg, sc after 24 hrs; conditions: route subcutaneous
How it was run: (§4)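 Female CD-1 mice (20–25 g) were made neutropenic with cyclophosphamide i.p. at 150 mg/kg 4 days and 100 mg/kg 1 day before infection. They were infected i.p. with a lethal dose of lux strain (2 × 10^7 to 5 × 10^8 CFU/mouse) suspended in 6% hog gastric mucin. A single s.c. or gavage dose was given 1 h later. Survivors were counted daily for 7 days, n=5/group.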

[6] = system: Staphylococcus aureus; assay: Antibacterial activity against methicillin-susceptible Staphylococcus aureus Xen29 infected neutropenic CD1 mouse assessed as mortality at 50 mg/kg, sc after 7 days; conditions: 168 h, route subcutaneous; how it was run: as §4
[7] = system: Staphylococcus aureus; assay: Reduction in bioluminescent methicillin-sensitive Staphylococcus aureus Xen29 in immunocompetent CD1 mouse with peritonitis at 50 mg/kg, sc relative to control; set-up: scale not given: the % may be the effect or the level left; conditions: route subcutaneous
How it was run: (§5)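 Peritonitis in healthy female CD-1 mice (n = 5/group): i.p. Xen-29 (2 × 10^7 to 5 × 10^8 CFU) in 6% mucin, then a single s.c. or gavage dose at 1 h. Controls got saline 10 ml/kg s.c. Mice were anesthetized hourly (pentobarbital 60 mg/kg i.p. or isoflurane) and imaged ventral side up for 1–5 min, to 5 h postdosing. Total flux (photons/s/cm2) over the infected region was averaged per group. Percent reduction is versus time-matched saline controls.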

[8] = system: Staphylococcus aureus; assay: Reduction in bioluminescent methicillin-sensitive Staphylococcus aureus Xen29 in neutropenic CD1 mouse with peritonitis at 50 mg/kg, sc after 3 hrs relative to control; set-up: scale not given: the % may be the effect or the level left; conditions: route subcutaneous; how it was run: as §1
[9] = system: Staphylococcus aureus; assay: Reduction in bioluminescent methicillin-resistant Staphylococcus aureus with peritonitis Xen1 in immunocompetent CD1 mouse at 50 mg/kg, sc after 3 hrs relative to control; set-up: scale not given: the % may be the effect or the level left; conditions: route subcutaneous
How it was run: (§6)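 Peritonitis in healthy female CD-1 mice: lethal i.p. inoculum in 6% mucin, single s.c. dose 1 h later. Mice were anesthetized hourly (isoflurane inhalation or pentobarbital 60 mg/kg i.p.) and imaged ventral side up for 1–5 min. Total flux (photons/s/cm2) was taken over the infected-site region of interest and averaged over 5 mice. Percent reduction is versus saline-treated (10 ml/kg s.c.) controls at the same time point.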

[10] = system: Staphylococcus aureus; assay: Reduction in bioluminescent methicillin-resistant Staphylococcus aureus Xen1 in neutropenic CD1 mouse with peritonitis at 50 mg/kg, sc after 2 hrs relative to control; set-up: scale not given: the % may be the effect or the level left; conditions: route subcutaneous; how it was run: as §1
[11] = system: Staphylococcus aureus; assay: Antibacterial activity against methicillin-resistant Staphylococcus aureus Xen1 infected neutropenic CD1 mouse assessed as mouse survival at 50 mg/kg, sc after 24 hrs; conditions: route subcutaneous; how it was run: as §4
[12] = system: Staphylococcus aureus; assay: Reduction in bioluminescent methicillin-sensitive Staphylococcus aureus Xen29 in neutropenic CD1 mouse with peritonitis at 50 mg/kg, sc after 4 hrs relative to control; set-up: scale not given: the % may be the effect or the level left; conditions: route subcutaneous
How it was run: (§7)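 Neutropenia was induced with cyclophosphamide 150 mg/kg i.p. at day −4 and 100 mg/kg i.p. at day −1. Mice were then infected i.p. with Xen-29 (2 × 10^7 to 5 × 10^8 CFU) in 6% mucin (n = 5/group) and dosed once, s.c. or by gavage, at 1 h. Luminescence was imaged hourly under anesthesia, 0–5 h postdosing. Mean region-of-interest flux is given as percent reduction versus time-matched saline (10 ml/kg s.c.) controls.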

[13] = system: Staphylococcus aureus; assay: Reduction in bioluminescent methicillin-sensitive Staphylococcus aureus Xen29 in immunocompetent CD1 mouse with peritonitis at 50 mg/kg, sc after 3 hrs relative to control; set-up: scale not given: the % may be the effect or the level left; conditions: route subcutaneous; how it was run: as §5
[14] = system: Staphylococcus aureus; assay: Reduction in bioluminescent methicillin-sensitive Staphylococcus aureus Xen29 in immunocompetent CD1 mouse with peritonitis at 50 mg/kg, sc after 4 hrs relative to control; set-up: scale not given: the % may be the effect or the level left; conditions: route subcutaneous; how it was run: as §5
[15] = system: Staphylococcus aureus; assay: Reduction in bioluminescent methicillin-sensitive Staphylococcus aureus Xen29 in neutropenic CD1 mouse with peritonitis at 50 mg/kg, sc after 5 hrs relative to control; set-up: scale not given: the % may be the effect or the level left; conditions: route subcutaneous; how it was run: as §7
[16] = system: Staphylococcus aureus; assay: Antibacterial activity against methicillin-resistant Staphylococcus aureus Xen1 infected neutropenic CD1 mouse assessed as mortality at 50 mg/kg, sc after 7 days; conditions: 168 h, route subcutaneous; how it was run: as §4
[17] = system: Staphylococcus aureus; assay: Reduction in bioluminescent methicillin-sensitive Staphylococcus aureus Xen29 in neutropenic CD1 mouse with peritonitis at 50 mg/kg, sc after 2 hrs relative to control; set-up: scale not given: the % may be the effect or the level left; conditions: route subcutaneous; how it was run: as §7
[18] = system: Staphylococcus aureus; assay: Reduction in bioluminescent methicillin-sensitive Staphylococcus aureus Xen29 in immunocompetent CD1 mouse with peritonitis at 50 mg/kg, sc after 5 hrs relative to control; set-up: scale not given: the % may be the effect or the level left; conditions: route subcutaneous; how it was run: as §6
[19] = system: Staphylococcus aureus; assay: Reduction in bioluminescent methicillin-resistant Staphylococcus aureus Xen1 in immunocompetent CD1 mouse with peritonitis at 50 mg/kg, sc after 2 hrs relative to control; set-up: scale not given: the % may be the effect or the level left; conditions: route subcutaneous; how it was run: as §6
[20] = system: Staphylococcus aureus; assay: Antimicrobial activity against bioluminescent methicillin-susceptible Staphylococcus aureus Xen29; how it was run: as §3
[21] = system: Staphylococcus aureus; assay: Reduction in bioluminescent methicillin-sensitive Staphylococcus aureus Xen29 in immunocompetent CD1 mouse with peritonitis at 100 mg/kg, po after 4 hrs relative to control; set-up: scale not given: the % may be the effect or the level left; how it was run: as §5
[22] = system: Staphylococcus aureus; assay: Reduction in bioluminescent methicillin-resistant Staphylococcus aureus Xen1 in neutropenic CD1 mouse with peritonitis at 100 mg/kg, po after 2 hrs relative to control; set-up: scale not given: the % may be the effect or the level left; how it was run: as §1
[23] = system: Staphylococcus aureus; assay: Antibacterial activity against methicillin-susceptible Staphylococcus aureus Xen29 infected neutropenic CD1 mouse assessed as mortality at 100 mg/kg, po after 4 days; how it was run: as §4
[24] = system: Staphylococcus aureus; assay: Reduction in bioluminescent methicillin-sensitive Staphylococcus aureus Xen29 in immunocompetent CD1 mouse with peritonitis at 100 mg/kg, po after 3 hrs relative to control; set-up: scale not given: the % may be the effect or the level left; how it was run: as §5
[25] = system: Staphylococcus aureus; assay: Reduction in bioluminescent methicillin-sensitive Staphylococcus aureus Xen29 in neutropenic CD1 mouse with peritonitis at 100 mg/kg, po after 4 hrs relative to control; set-up: scale not given: the % may be the effect or the level left; how it was run: as §7
[26] = system: Staphylococcus aureus; assay: Antibacterial activity against methicillin-resistant Staphylococcus aureus Xen1 infected neutropenic CD1 mouse assessed as mortality at 100 mg/kg, po after 4 days; how it was run: as §4
[27] = system: Staphylococcus aureus; assay: Reduction in bioluminescent methicillin-sensitive Staphylococcus aureus Xen29 in immunocompetent CD1 mouse with peritonitis at 100 mg/kg, po after 5 hrs relative to control; set-up: scale not given: the % may be the effect or the level left; how it was run: as §5
[28] = system: Staphylococcus aureus; assay: Reduction in bioluminescent methicillin-resistant Staphylococcus aureus Xen1 in neutropenic CD1 mouse with peritonitis at 100 mg/kg, po after 5 hrs relative to control; set-up: scale not given: the % may be the effect or the level left; how it was run: as §1
[29] = system: Staphylococcus aureus; assay: Reduction in bioluminescent methicillin-resistant Staphylococcus aureus Xen1 in neutropenic CD1 mouse with peritonitis at 100 mg/kg, po after 3 hrs relative to control; set-up: scale not given: the % may be the effect or the level left; how it was run: as §1
[30] = system: Staphylococcus aureus; assay: Antibacterial activity against methicillin-resistant Staphylococcus aureus Xen1 infected neutropenic CD1 mouse assessed as mortality at 100 mg/kg, po within 24 hrs; conditions: Xen1, 24 h; how it was run: as §4
[31] = system: Staphylococcus aureus; assay: Reduction in bioluminescent methicillin-sensitive Staphylococcus aureus Xen29 in neutropenic CD1 mouse with peritonitis at 100 mg/kg, po after 3 hrs relative to control; set-up: scale not given: the % may be the effect or the level left; how it was run: as §7
[32] = system: Staphylococcus aureus; assay: Reduction in bioluminescent methicillin-sensitive Staphylococcus aureus Xen29 in neutropenic CD1 mouse with peritonitis at 100 mg/kg, po after 5 hrs relative to control; set-up: scale not given: the % may be the effect or the level left; how it was run: as §7
[33] = system: Staphylococcus aureus; assay: Antibacterial activity against methicillin-susceptible Staphylococcus aureus Xen29 infected neutropenic CD1 mouse assessed as mortality at 100 mg/kg, po within 24 hrs; conditions: Xen29, 24 h; how it was run: as §4

CCCCCCCCCC(=O)N[C@@H](Cc1c[nH]c2ccccc12)C(=O)N[C@H](CC(N)=O)C(=O)N[C@@H](CC(=O)O)C(=O)N[C@@H]1C(=O)NCC(=O)N[C@@H](CCCN)C(=O)N[C@@H](CC(=O)O)C(=O)N[C@H](C)C(=O)N[C@@H](CC(=O)O)C(=O)NCC(=O)N[C@H](CO)C(=O)N[C@@H]([C@H](C)CC(=O)O)C(=O)N[C@@H](CC(=O)c2ccccc2N)C(=O)O[C@@H]1C
Activity [1]: 99.9% | survival at 50 mg/kg [2]: 100% | survival at 50 mg/kg [3]: 100% | MIC [4]: 0.5 µg/mL (≈ 0.309 µM) | survival at 50 mg/kg [5]: 100% | survival at 50 mg/kg [6]: 40% | Activity [7]: 90% | Activity [8]: 98% | Activity [9]: 97% | Activity [10]: 93% | survival at 50 mg/kg [11]: 100% | Activity [12]: 99.4% | Activity [13]: 96% | Activity [14]: 98% | Activity [15]: > 99.7% | survival at 50 mg/kg [16]: 40% | Activity [17]: 92% | Activity [18]: 99% | Activity [19]: 89% | MIC [20]: 1 µg/mL (≈ 0.617 µM)

CC(=O)NC[C@H]1CN(c2ccc(N3CCOCC3)c(F)c2)C(=O)O1 [LINEZOLID]
Activity [21]: 85% | MIC [4]: 0.5 µg/mL (≈ 1.48 µM) | Activity [22]: 91% | Activity [23]: 100% | Activity [24]: 59% | Activity [25]: 89% | Activity [26]: 100% | Activity [27]: 90% | Activity [28]: 99.2% | Activity [29]: 98% | survival at 100 mg/kg [30]: 100% | Activity [31]: 68% | Activity [32]: 96.6% | survival at 100 mg/kg [33]: 100% | MIC [20]: 1 µg/mL (≈ 2.96 µM)
